Assay results: ChEMBL document CHEMBL1147494, “Differentiation of in vitro transcriptional repression and activation profiles of selective glucocorticoid modulators” (Bioorg Med Chem Lett, 2004)

What was measured:
Glucocorticoid receptor [1] = molecular target: T1, Glucocorticoid receptor (Homo sapiens, UniProt P04150); assay: Inhibition of transcriptional repression in CV-1 cells expressing glucocorticoid receptor; assay type: functional, cell-based
T1 sequence (P04150 whole entry): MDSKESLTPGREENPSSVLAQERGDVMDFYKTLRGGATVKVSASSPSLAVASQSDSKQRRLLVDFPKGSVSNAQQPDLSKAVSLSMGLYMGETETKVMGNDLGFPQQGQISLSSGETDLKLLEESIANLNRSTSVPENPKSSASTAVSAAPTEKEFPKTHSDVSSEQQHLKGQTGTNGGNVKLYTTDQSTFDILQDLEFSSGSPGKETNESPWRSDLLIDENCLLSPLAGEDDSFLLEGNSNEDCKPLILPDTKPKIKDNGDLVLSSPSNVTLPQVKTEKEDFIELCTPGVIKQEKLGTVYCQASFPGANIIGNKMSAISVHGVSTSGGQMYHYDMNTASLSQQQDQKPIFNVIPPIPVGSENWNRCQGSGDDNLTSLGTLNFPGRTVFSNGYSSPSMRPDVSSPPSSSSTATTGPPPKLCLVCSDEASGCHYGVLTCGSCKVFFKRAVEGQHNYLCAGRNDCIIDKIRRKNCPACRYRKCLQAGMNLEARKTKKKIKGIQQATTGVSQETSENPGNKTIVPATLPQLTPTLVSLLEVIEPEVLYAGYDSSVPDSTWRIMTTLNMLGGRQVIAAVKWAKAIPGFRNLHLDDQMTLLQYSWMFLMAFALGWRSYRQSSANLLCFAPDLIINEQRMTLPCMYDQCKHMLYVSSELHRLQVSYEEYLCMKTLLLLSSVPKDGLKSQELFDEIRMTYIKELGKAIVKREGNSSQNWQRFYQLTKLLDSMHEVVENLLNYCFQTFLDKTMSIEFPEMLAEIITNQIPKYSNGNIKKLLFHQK

Glucocorticoid receptor [2] = molecular target: T1, Glucocorticoid receptor; assay: Inhibition of transcriptional activation in CV-1 cells expressing glucocorticoid receptor; assay type: functional, cell-based
[3] = molecular target: T2, Progesterone receptor (Homo sapiens) (UniProt P06401); assay: In vitro binding affinity against progesterone receptor
T2 sequence (whole entry): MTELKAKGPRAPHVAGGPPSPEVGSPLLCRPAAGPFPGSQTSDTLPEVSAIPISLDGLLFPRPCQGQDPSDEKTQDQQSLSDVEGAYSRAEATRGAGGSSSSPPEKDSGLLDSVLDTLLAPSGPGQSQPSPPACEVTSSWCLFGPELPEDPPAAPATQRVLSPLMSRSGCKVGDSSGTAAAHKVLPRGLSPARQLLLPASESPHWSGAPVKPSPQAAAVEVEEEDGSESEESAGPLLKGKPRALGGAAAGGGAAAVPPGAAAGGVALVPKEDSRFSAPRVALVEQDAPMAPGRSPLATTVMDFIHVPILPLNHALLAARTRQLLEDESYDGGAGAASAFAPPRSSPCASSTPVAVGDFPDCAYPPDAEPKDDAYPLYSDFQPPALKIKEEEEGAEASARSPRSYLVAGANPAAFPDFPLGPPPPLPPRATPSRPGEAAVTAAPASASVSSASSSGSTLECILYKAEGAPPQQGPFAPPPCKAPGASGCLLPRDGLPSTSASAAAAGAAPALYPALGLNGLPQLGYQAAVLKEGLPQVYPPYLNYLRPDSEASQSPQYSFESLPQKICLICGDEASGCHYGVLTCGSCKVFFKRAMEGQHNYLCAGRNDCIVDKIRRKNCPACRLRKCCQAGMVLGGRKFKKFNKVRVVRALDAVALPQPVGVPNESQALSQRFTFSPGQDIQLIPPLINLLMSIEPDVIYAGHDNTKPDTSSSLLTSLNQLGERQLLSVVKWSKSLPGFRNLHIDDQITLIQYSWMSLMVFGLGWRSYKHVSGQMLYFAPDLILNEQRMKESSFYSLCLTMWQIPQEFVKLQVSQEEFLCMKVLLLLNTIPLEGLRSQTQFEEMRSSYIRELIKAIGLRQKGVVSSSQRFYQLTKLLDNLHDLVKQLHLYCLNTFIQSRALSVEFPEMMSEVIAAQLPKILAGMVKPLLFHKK
Outline: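 Competition binding assay against progesterone receptor. Replicates vary by value: single experiments in triplicate; two experiments with triplicate determinations (with standard deviation); or at least three separate experiments in triplicate (mean ± SEM).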

Progesterone receptor = molecular target: T3, Progesterone receptor (Homo sapiens, UniProt P06401); assay: Inhibition of transcriptional activation in cells expressing progesterone receptor isoform B; assay type: functional
T3 sequence (P06401 whole entry): T2 sequence (whole entry)

[4] = molecular target: T2, Progesterone receptor (Homo sapiens); assay: Transcriptional activation in cells expressing progesterone receptor isoform B compared to progesterone; assay type: functional
Cell line [5] = assay: Efficacy for transcriptional activation of aromatase in Human cell native protein assay expressed as percentage of the maximal response of Dexamethasone; assay type: functional
Cell line [6] = assay: Efficacy for transcriptional activation of collagenase in Human cell native protein assay expressed as percentage of the maximal response of Dexamethasone; assay type: functional
Cell line [7] = assay: Effective concentration of compound for transcriptional repression of IL-6 in Human cell native protein assay
Cell line [8] = assay: Efficacy for transcriptional activation of TAT in Human cell native protein assay expressed as percentage of the maximal response of Dexamethasone; assay type: functional
Cell line [9] = assay: Effective concentration of compound for transcriptional activation of TAT in Human cell native protein assay; assay type: functional, cell-based
Cell line [10] = assay: Efficacy for transcriptional repression of IL-6 in Human cell native protein assay expressed as percentage of the maximal response of Dexamethasone; assay type: functional
Cell line [11] = assay: Effective concentration for transcriptional activation of aromatase in Human cell native protein assay; assay type: functional, cell-based
Cell line [12] = assay: Effective concentration of compound for transcriptional repression of collagenase in Human cell native protein assay
Cell line [13] = assay: Effective concentration of compound for transcriptional repression of PGE-2 in Human cell native protein assay
Cell line [14] = assay: Effective concentration of compound for transcriptional activation of osteocalcin in Human cell native protein assay; assay type: functional, cell-based
Cell line [15] = assay: Efficacy for transcriptional […] of PGE-2 in Human cell native protein assay expressed as percentage of the maximal response of Dexamethasone; assay type: functional
Cell line [16] = assay: Efficacy for transcriptional repression of osteocalcin in Human cell native protein assay expressed as percentage of the maximal response of Dexamethasone

Structure (SMILES)	IC50 (Glucocorticoid receptor [1]) [nM]	IC50 (Glucocorticoid receptor [2]) [nM]	Activity [3] [nM]	also measured
C=C(COC(C)=O)CC1Oc2cccc(OC)c2-c2ccc3c(c21)C(C)=CC(C)(C)N3 (configuration not stated)	141	310	> 5000	
C=CCC1Oc2cccc(OC)c2-c2ccc3c(c21)C(C)=CC(C)(C)N3 (stereo in doubt; 4a)			1800	
C/C=C/CC1Oc2cccc(OC)c2-c2ccc3c(c21)C(C)=CC(C)(C)N3 (configuration not stated)	38	150	2100	
C=CCC1Oc2cccc(OC)c2-c2ccc3c(c21)C(C)=CC(C)(C)N3 (stereo in doubt; (-)4a) [AL-43]	6.9	14		Efficacy (Cell line [5]): 82%; Efficacy (Cell line [6]): 77%; EC50 (Cell line [7]): 30 nM; Efficacy (Cell line [8]): 71%; EC50 (Cell line [9]): 40 nM; Efficacy (Cell line [10]): 83%; EC50 (Cell line [11]): 160 nM; EC50 (Cell line [12]): 37 nM
COc1c(O)ccc2c1-c1ccc3c(c1[C@H]([C@@H]1C=C(C)CCC1)O2)C(C)=CC(C)(C)N3			11.4	IC50 (Progesterone receptor): 7.1 nM; Efficacy [4]: 260%
COc1cccc2c1-c1ccc3c(c1C(C1C=C(C)CCC1)O2)C(C)=CC(C)(C)N3 (configuration not stated)	7	15	980	
COc1cccc2c1-c1ccc3c(c1C(C1C=CCC1)O2)C(C)=CC(C)(C)N3 (configuration not stated)			2200	
COc1cccc2c1-c1ccc3c(c1[C@H]([C@@H]1C=C(C)CCC1)O2)C(C)=CC(C)(C)N3	5.8	> 5000	430	Efficacy (Cell line [5]): 43%; EC50 (Cell line [13]): 5.4 nM; EC50 (Cell line [14]): 54 nM; Efficacy (Cell line [6]): 97%; Efficacy (Cell line [15]): 95%; EC50 (Cell line [7]): 45 nM; IC50 (Progesterone receptor): 14 nM; Efficacy (Cell line [16]): 71%; Efficacy (Cell line [8]): 67%; EC50 (Cell line [9]): 290 nM; Efficacy (Cell line [10]): 90%; EC50 (Cell line [11]): 59 nM; EC50 (Cell line [12]): 3.4 nM; Efficacy [4]: 70%

More lines, main results first:

IC50 (Glucocorticoid receptor [1]) [nM]	IC50 (Glucocorticoid receptor [2]) [nM]	Activity [3] [nM]	Structure (SMILES)	also measured
> 5000	> 5000	> 5000	COc1cccc2c1-c1ccc3c(c1[C@@H]([C@@H]1C=C(C)CCC1)O2)C(C)=CC(C)(C)N3	
		52	COc1c(O)ccc2c1-c1ccc3c(c1[C@H]([C@H]1C=C(C)CCC1)O2)C(C)=CC(C)(C)N3	IC50 (Progesterone receptor): 210 nM; Efficacy [4]: 190%
13	33		C=CCC1Oc2cccc(OC)c2-c2ccc3c(c21)C(C)=CC(C)(C)N3 (stereo in doubt; 4a) [AL-43]	
23	39	1200	C/C=C\CC1Oc2cccc(OC)c2-c2ccc3c(c21)C(C)=CC(C)(C)N3 (configuration not stated)	
217	> 5000	> 5000	COc1cccc2c1-c1ccc3c(c1C(CC=C1CCCC1)O2)C(C)=CC(C)(C)N3 (configuration not stated)	
440	> 5000	> 5000	COc1cccc2c1-c1ccc3c(c1[C@@H]([C@H]1C=C(C)CCC1)O2)C(C)=CC(C)(C)N3	
		> 5000	COc1cccc2c1-c1ccc3c(c1C(C1/C=C\CCCCC1)O2)C(C)=CC(C)(C)N3 (configuration not stated)	
87	220	> 5000	COC(=O)/C=C/CC1Oc2cccc(OC)c2-c2ccc3c(c21)C(C)=CC(C)(C)N3 (configuration not stated)	
